ChEMBL document CHEMBL1156322, “Synthesis and biological evaluation of nitrogen-containing benzophenone analogues as TNF-alpha and IL-6 inhibitors with antioxidant activity” (Bioorg Med Chem Lett, 2010)
Calls of active or inactive are those of the source. The rule behind the calls is not given here.

Columns and labels:
[1] = test system: Radical scavenging activity; test: Antioxidant activity assessed as DPPH free radical scavenging activity at 1 uM after 6 mins by spectrophotometry; assay type: functional
THP-1 [2] = test: Antiinflammatory activity in LPS-stimulated human THP1 cells assessed as inhibition of TNFalpha formation at 10 uM pretreated 30 mins before LPS challenge measured after 24 hrs by ELISA; assay type: functional; parameters: scale not given: the % may be the effect or the level left
In short: (§1)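 PMA-differentiated human THP-1 cells in RPMI 1640 with 10% FBS, penicillin and streptomycin. Compound or vehicle (0.5% DMSO) was added for 30 min at 37 °C, then E. coli 0127:B8 LPS. Cells were incubated 24 h at 37 °C, 5% CO2. Supernatant TNF-α and IL-6 were measured by ELISA. Percent inhibition of release was calculated versus control.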

THP-1 [3] = test: Antiinflammatory activity in LPS-stimulated human THP1 cells assessed as inhibition of IL6 formation at 10 uM pretreated 30 mins before LPS challenge measured after 24 hrs by ELISA; assay type: functional; parameters: scale not given: the % may be the effect or the level left; in short: as §1
[4] = test system: Radical scavenging activity; test: Antioxidant activity assessed as DPPH free radical scavenging activity at 1 mM after 20 mins by spectrophotometry
[5] = test system: Radical scavenging activity; test: Antioxidant activity assessed as DPPH free radical scavenging activity at 1 uM after 8 mins by spectrophotometry; assay type: functional
[6] = test system: Radical scavenging activity; test: Antioxidant activity assessed as DPPH free radical scavenging activity at 1 uM after 2 mins by spectrophotometry; assay type: functional
[7] = test system: Radical scavenging activity; test: Antioxidant activity assessed as DPPH free radical scavenging activity at 1 uM after 10 mins by spectrophotometry; assay type: functional
[8] = test system: Radical scavenging activity; test: Antioxidant activity assessed as DPPH free radical scavenging activity at 1 uM after 4 mins by spectrophotometry; assay type: functional
THP-1 [9] = test: Antiinflammatory activity in LPS-stimulated human THP1 cells assessed as inhibition of IL6 formation at 1 uM pretreated 30 mins before LPS challenge measured after 24 hrs by ELISA; assay type: functional; parameters: scale not given: the % may be the effect or the level left; in short: as §1
[10] = Cytotoxicity against LPS-stimulated human THP-1 cells at 10 uM after 24 hrs by CCK-8 assay; settings: THP-1, 24 h
THP-1 [11] = test: Antiinflammatory activity in LPS-stimulated human THP1 cells assessed as inhibition of TNFalpha formation at 1 uM pretreated 30 mins before LPS challenge measured after 24 hrs by ELISA; assay type: functional; parameters: scale not given: the % may be the effect or the level left; in short: as §1

Compound | Activity [1] | Activity (THP-1 [2]) | Activity (THP-1 [3]) | Activity [4] | Activity [5] | Activity [6] | Activity [7] | Activity [8] | Activity (THP-1 [9]) | Activity [10] | Activity (THP-1 [11])
COc1cc(OC)c(C(=O)c2ccccc2F)c(O)c1CN1CCCC1 | 6.45% | 10% | 87% | 24.8% | 9.5% | 3.6% | 11.9% | 4.24% | 15% | 27% | 
COc1cc(OC)c(C(=O)c2cccc(Cl)c2)c(O)c1CN1CCN(C)CC1 | inactive | 100% | 100% | inactive | inactive | inactive | inactive | inactive | 54% | 77% | 
COc1cc(O)c(C(=O)c2cccc(Cl)c2)c(OC)c1 | 4.2% | 0% | 78% | 16.4% | 6.52% | 3.21% | 7.6% | 3.9% | 31% | 49% | 
COc1cc(OC)c(C(=O)c2cccc(Cl)c2)c(O)c1CN1CCCCC1 | 14.8% | 11% | 83% | 45.3% | 20.9% | 9.2% | 22.8% | 11.4% | 33% | 31% | 
COc1cc(OC)c(C(=O)c2ccccc2F)c(O)c1CN1CCOCC1 | 4.74% | 27% | 89% | 19.7% | 6.8% | 3.5% | 8.21% | 4.2% | 19% | 39% | 
COc1cc(OC)c(C(=O)c2ccccc2Br)c(O)c1CN1CCCCC1 | 17.7% | 78% | 98% | 64.4% | 25.4% | 10.8% | 32.5% | 14.2% | 22% | 61% | 
COc1cc(O)c(C(=O)c2ccccc2Br)c(OC)c1 | inactive | 11% | 72% | inactive | inactive | inactive | inactive | inactive | 7% | 43% | 
COc1cc(OC)c(C(=O)c2ccccc2Br)c(O)c1CN1CCCC1 | inactive | 99% | 100% | inactive | inactive | inactive | inactive | inactive | 19% | 84% | 
O=C(O)c1cc(O)c(O)c(O)c1 | 19.4% |  |  |  | 38.4% | 18.2% | 46.9% | 22.7% |  |  | 
COc1cc(OC)c(C(=O)c2cccc(F)c2)c(O)c1CN1CCCC1 | 2.11% | 1% | 93% | 7.29% | 3.78% | 0.92% | 4.78% | 4.51% | 34% | 34% | 
COc1cc(OC)c(C(=O)c2ccccc2F)c(O)c1CN1CCN(C)CC1 | 4% | 19% | 83% | 17.5% | 5.4% | 3.3% | 6.2% | 3.95% | 21% | 40% | 
COc1cc(OC)c(C(=O)c2ccccc2Br)c(O)c1CN1CCN(C)CC1 | 4.5% | 20% | 81% | 13.5% | 6.8% | 3.2% | 7.59% | 3.95% | 9% | 23% | 
COc1cc(OC)c(C(=O)c2cccc(F)c2)c(O)c1CN1CCCCC1 | 9.25% | 0% | 87% | 24.7% | 11.8% | 4.2% | 13.7% | 5.98% | 30% | 27% | 
C[C@@H]1C[C@H]2[C@@H]3CCC4=CC(=O)C=C[C@]4(C)[C@@]3(F)[C@@H](O)C[C@]2(C)[C@@]1(O)C(=O)CO [DEXAMETHASONE] |  |  |  |  |  |  |  |  |  |  | 73%
COc1cc(O)c(C(=O)c2cccc(F)c2)c(OC)c1 | inactive | 0% | 81% | inactive | inactive | inactive | inactive | inactive | 38% | 24% | 
COc1cc(OC)c(C(=O)c2cccc(Cl)c2)c(O)c1CN1CCOCC1 | 9.45% | 1% | 83% | 33.4% | 14.6% | 5.52% | 15.9% | 6.44% | 42% | 39% | 
COc1cc(OC)c(C(=O)c2ccccc2Br)c(O)c1CN1CCOCC1 | 1.9% | 65% | 97% | 6.23% | 2.11% | 0.8% | 2.95% | 1.2% | 19% | 66% | 
COc1cc(O)c(C(=O)c2ccccc2F)c(OC)c1 | 13.6% | 47% | 71% | 32.4% | 16.8% | 8.2% | 18.9% | 12.5% | 11% | 53% | 
COc1cc(OC)c(C(=O)c2cccc(F)c2)c(O)c1CN1CCOCC1 | inactive | 21% | 86% | inactive | inactive | inactive | inactive | inactive | 35% | 42% | 
COc1cc(OC)c(C(=O)c2ccccc2F)c(O)c1CN1CCCCC1 | 23% | 0% | 84% | 73.3% | 28.9% | 13.7% | 34.6% | 16.9% | 18% | 31% | 
COc1cc(OC)c(C(=O)c2cccc(Cl)c2)c(O)c1CN1CCCC1 | 1.82% | 37% | 81% | 5.13% | 2.1% | 0.5% | 2.11% | 1.6% | 41% | 53% | 
COc1cc(OC)c(C(=O)c2cccc(F)c2)c(O)c1CN1CCN(C)CC1 | 18.5% | 54% | 97% | 40.4% | 19.4% | 9.5% | 22.6% | 15.8% | 47% | 22% | 
